In ChEMBL document CHEMBL4680236, “Design, synthesis and structure-activity relationships of novel 15-membered macrolides: Quinolone/quinoline-containing sidechains tethered to the C-6 position of azithromycin acylides” (Eur J Med Chem, 2020):
Values after ≈ are worked out from the molar mass of the structure shown.

Assays:
Streptococcus pneumoniae [1] = experiment: Antibacterial activity against Erythromycin-susceptible Streptococcus pneumoniae ATCC 49619 assessed as reduction in microbial growth; assay type: functional
Streptococcus pneumoniae [2] = experiment: Bactericidal activity against Erythromycin-susceptible Streptococcus pneumoniae ATCC 49619; assay type: functional
Outline: (§1)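 Bacteria were exposed to 1- to 8-fold MIC of the sample, then transferred to fresh medium without antibacterial. After further incubation, colonies were counted. MBC was taken as the lowest concentration giving a >3 log10 reduction in colony number.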

Streptococcus pneumoniae [3] = experiment: Ratio of MBC to MIC against Erythromycin-susceptible Streptococcus pneumoniae ATCC 49619; assay type: functional
Streptococcus pneumoniae [4] = experiment: Antibacterial activity against penicillin-susceptible Streptococcus pneumoniae PU09 harboring mef gene assessed as reduction in microbial growth; assay type: functional
Streptococcus pneumoniae [5] = experiment: Bactericidal activity against penicillin-susceptible Streptococcus pneumoniae PU09 harboring mef gene; assay type: functional
Outline: (§2)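 Bacteria were exposed to 1- to 8-fold their MIC of test sample, then transferred to fresh culture medium without antibacterial compound and incubated for the required time. Colonies were then counted. MBC is the lowest concentration giving a reduction in colony number of >3 Log₁₀.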

Streptococcus pneumoniae [6] = experiment: Ratio of MBC to MIC against penicillin-susceptible Streptococcus pneumoniae PU09; assay type: functional
Streptococcus pneumoniae [7] = experiment: Antibacterial activity against MLSB-resistant Streptococcus pneumoniae 07P390 harboring ermB gene assessed as reduction in microbial growth; assay type: functional
Streptococcus pneumoniae [8] = experiment: Bactericidal activity against MLSB-resistant Streptococcus pneumoniae 07P390 harboring ermB gene assessed as reduction in microbial growth; assay type: functional; outline: as §2
Streptococcus pneumoniae [9] = experiment: Ratio of MBC to MIC against MLSB-resistant Streptococcus pneumoniae 07P390 harboring ermB; assay type: functional
Staphylococcus aureus [10] = experiment: Antibacterial activity against MLSB/methicillin/ciprofloxacin-resistant Staphylococcus aureus PU32 harboring ermA gene assessed as reduction in microbial growth; assay type: functional
Staphylococcus aureus [11] = experiment: Bactericidal activity against MLSB/methicillin/ciprofloxacin-resistant Staphylococcus aureus PU32 harboring ermA gene; assay type: functional; outline: as §2
Staphylococcus aureus [12] = experiment: Ratio of MBC to MIC against MLSB/methicillin/ciprofloxacin-resistant Staphylococcus aureus PU32 harboring ermA gene; assay type: functional
Staphylococcus aureus [13] = experiment: Antibacterial activity against MLSB/methicillin-resistant Staphylococcus aureus 15B196 assessed as reduction in microbial growth; assay type: functional
Staphylococcus aureus [14] = experiment: Bactericidal activity against MLSB/methicillin-resistant Staphylococcus aureus 15B196; assay type: functional; outline: as §2
Haemophilus influenzae [15] = experiment: Antibacterial activity against azithromycin-susceptible Haemophilus influenzae ATCC 49247 assessed as reduction in microbial growth; assay type: functional
Haemophilus influenzae [16] = experiment: Bactericidal activity against azithromycin-susceptible Haemophilus influenzae ATCC 49247; assay type: functional; outline: as §1
Haemophilus influenzae [17] = experiment: Ratio of MBC to MIC against azithromycin-susceptible Haemophilus influenzae ATCC 49247; assay type: functional
[18] = test system: Staphylococcus epidermidis; experiment: Antibacterial activity against methicillin-susceptible Staphylococcus epidermidis ATCC 12228 assessed as reduction in microbial growth; assay type: functional
[19] = test system: Staphylococcus epidermidis; experiment: Antibacterial activity against methicillin-resistant Staphylococcus epidermidis 16-5 assessed as reduction in microbial growth; assay type: functional
Staphylococcus aureus [20] = experiment: Antibacterial activity against methicillin-susceptible Staphylococcus aureus ATCC 29213 assessed as reduction in microbial growth; assay type: functional
Staphylococcus aureus [21] = experiment: Antibacterial activity against methicillin-resisitant Staphylococcus aureus 16-30 assessed as reduction in microbial growth; assay type: functional
Escherichia coli [22] = experiment: Antibacterial activity against ESBL negative Escherichia coli 16-7 assessed as reduction in microbial growth; assay type: functional
Escherichia coli [23] = experiment: Antibacterial activity against ESBL positive Escherichia coli 16-1 assessed as reduction in microbial growth; assay type: functional
Escherichia coli [24] = experiment: Antibacterial activity against NDM-1 producing Escherichia coli […] assessed as reduction in microbial growth; assay type: functional
Klebsiella pneumoniae [25] = experiment: Antibacterial activity against NDM-1 producing Klebsiella pneumoniae ATCC BAA-2146 assessed as reduction in microbial growth; assay type: functional
Klebsiella pneumoniae [26] = experiment: Antibacterial activity against ESBL producing Klebsiella pneumoniae 16-14 assessed as reduction in microbial growth; assay type: functional
Enterococcus faecalis = experiment: Antibacterial activity against vancomycin-susceptible Enterococcus faecalis ATCC 29212 assessed as reduction in microbial growth; assay type: functional
Acinetobacter baumannii = experiment: Antibacterial activity against Acinetobacter baumannii ATCC 19606 assessed as reduction in microbial growth; assay type: functional; conditions: ATCC 19606 = CIP 70.34 = JCM 6841
Enterobacter cloacae = experiment: Antibacterial activity against Enterobacter cloacae ATCC 43560 assessed as reduction in microbial growth; assay type: functional
Klebsiella aerogenes = experiment: Antibacterial activity against Enterobacter aerogenes ATCC 13048 assessed as reduction in microbial growth; assay type: functional
Shigella = experiment: Antibacterial activity against Shigella ATCC 12022 assessed as reduction in microbial growth; assay type: functional
Pseudomonas aeruginosa = experiment: Antibacterial activity against Pseudomonas aeruginosa ATCC 27853 assessed as reduction in microbial growth; assay type: functional
Staphylococcus aureus [27] = experiment: Antibacterial activity against MLSB/methicillin/ciprofloxacin-resistant Staphylococcus aureus PU32 harboring ermA gene assessed as reduction in microbial growth relative to ciprofloxacin; assay type: functional
Staphylococcus aureus [28] = experiment: Antibacterial activity against MLSB/methicillin-resistant Staphylococcus aureus 15B196 assessed as reduction in microbial growth relative to ciprofloxacin; assay type: functional
Haemophilus influenzae [29] = experiment: Antibacterial activity against azithromycin-susceptible Haemophilus influenzae ATCC 49247 assessed as reduction in microbial growth relative to ciprofloxacin; assay type: functional
Enterococcus faecium = experiment: Antibacterial activity against vancomycin-resistant Enterococcus faecium ATCC 700221 assessed as reduction in microbial growth
Staphylococcus aureus [30] = experiment: Ratio of MBC to MIC against MLSB/methicillin-resistant Staphylococcus aureus 15B196; assay type: functional
DNA gyrase = DNA gyrase (Escherichia coli, UniProt P0AES4+P0AES6); experiment: Inhibition of Escherichia coli DNA gyrase using relaxed DNA as substrate incubated for 15 mins by ethidium bromide-based agarose gel electrophoresis; assay type: protein-complex assay
Outline: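 Supercoiling assay with relaxed pBR322 (0.3 µg), made by treating negatively supercoiled pBR322 with E. coli topoisomerase I, and 1 unit E. coli gyrase. Buffer: 50 mM Tris-HCl pH 8.0, 10 mM MgCl2, 100 mM potassium glutamate, 10 mM DTT, 50 µg/mL BSA, 1 mM ATP. Run 37 °C, 15 min, stopped with 25 mM EDTA. IC50 in µM.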

[31] = target: T1, DNA gyrase (Escherichia coli) (UniProt P0AES6+P0AES4); experiment: Poison activity at Escherichia coli DNA gyrase assessed as stabilization of DNA cleavage complex by measuring linear plasmid DNA formation using supercoiled pBR322 incubated for 15 mins by electrophoresis relative to ciprofloxacin; assay type: protein-complex assay
Outline: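 Cleavage assay with 0.3 µg supercoiled pBR322 and 10 units E. coli gyrase. Buffer: 50 mM Tris-HCl pH 8.0, 10 mM MgCl2, 10 mM DTT, 50 µg/mL BSA, 1 mM ATP, 5 µg/mL tRNA; 37 °C, 15 min. Then 1% SDS for 5 min, then 25 mM EDTA plus 100 µg/mL proteinase K for 30 min. Phenol/chloroform extraction, then 1.2% agarose with ethidium bromide.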

Escherichia coli [32] = experiment: Antibacterial activity against Escherichia coli BW25113 depletion of toIC efflux gene assessed as reduction in microbial growth; assay type: functional
Escherichia coli [33] = experiment: Antibacterial activity against Escherichia coli JW5503-1 depletion of toIC efflux gene assessed as reduction in microbial growth; assay type: functional
Escherichia coli [34] = experiment: Antibacterial activity against Escherichia coli JW5503-KanS depletion of toIC efflux gene assessed as reduction in microbial growth; assay type: functional
[35] = target: T1, DNA gyrase (Escherichia coli); conditions: time 15.0 min
Streptococcus pyogenes [36] = experiment: Antibacterial activity against MLSB-resistant Streptococcus pyogenes 12-206 harboring ermA gene assessed as reduction in microbial growth; assay type: functional
Streptococcus pyogenes [37] = experiment: Bactericidal activity against MLSB-resistant Streptococcus pyogenes 12-206 harboring ermA gene; assay type: functional; outline: as §2
Streptococcus pyogenes [38] = experiment: Ratio of MBC to MIC against MLSB-resistant Streptococcus pyogenes 12-206 harboring ermA gene; assay type: functional

Row | SMILES | MIC (Streptococcus pneumoniae [1]) | MBC (Streptococcus pneumoniae [2]) | Ratio (Streptococcus pneumoniae [3]) | MIC (Streptococcus pneumoniae [4]) | MBC (Streptococcus pneumoniae [5]) | Ratio (Streptococcus pneumoniae [6]) | MIC (Streptococcus pneumoniae [7]) | MBC (Streptococcus pneumoniae [8]) | Ratio (Streptococcus pneumoniae [9]) | MIC (Staphylococcus aureus [10]) | MBC (Staphylococcus aureus [11]) | Ratio (Staphylococcus aureus [12]) | MIC (Staphylococcus aureus [13]) | MBC (Staphylococcus aureus [14]) | MIC (Haemophilus influenzae [15]) | MBC (Haemophilus influenzae [16]) | Ratio (Haemophilus influenzae [17]) | fold change (FC) (Staphylococcus aureus [27]) | fold change (FC) (Staphylococcus aureus [28]) | fold change (FC) (Haemophilus influenzae [29]) | also measured
1 | CC[C@H]1OC(=O)[C@H](C)[C@@H](OC(=O)Cc2ccccn2)[C@H](C)[C@@H](O[C@@H]2O[C@H](C)C[C@H](N(C)C)[C@H]2O)[C@](C)(OC(=O)CCNCCC#Cc2cnc3ccccc3c2)C[C@@H](C)CN(C)[C@H](C)[C@@H](O)[C@]1(C)O | 0.062 µg/mL | 0.125 µg/mL (≈ 0.13 µM) | 2 | 1 µg/mL | 1 µg/mL (≈ 1.04 µM) | 1 | 0.5 µg/mL | > 4 µg/mL | >8 | 1 µg/mL | > 8 µg/mL | >8 | 128 µg/mL | > 256 µg/mL | 2 µg/mL | 4 µg/mL (≈ 4.17 µM) | 2 | 0.0054 | 88 | 172 | MIC [18]: 0.25 µg/mL; MIC [19]: > 64 µg/mL; MIC (Staphylococcus aureus [20]): 1 µg/mL; MIC (Staphylococcus aureus [21]): > 64 µg/mL; MIC (Escherichia coli [22]): 8 µg/mL; MIC (Escherichia coli [23]): 8 µg/mL; MIC (Escherichia coli [24]): 8 µg/mL; MIC (Klebsiella pneumoniae [25]): 32 µg/mL; MIC (Klebsiella pneumoniae [26]): 16 µg/mL; MIC (Enterococcus faecalis): 1 µg/mL; MIC (Acinetobacter baumannii): > 64 µg/mL; MIC (Enterobacter cloacae): 32 µg/mL; MIC (Klebsiella aerogenes): 32 µg/mL; MIC (Shigella): 8 µg/mL; MIC (Pseudomonas aeruginosa): > 64 µg/mL; MIC (Enterococcus faecium): > 64 µg/mL
2 | CC[C@H]1OC(=O)[C@H](C)[C@@H](OC(=O)Cc2ccccn2)[C@H](C)[C@@H](O[C@@H]2O[C@H](C)C[C@H](N(C)C)[C@H]2O)[C@](C)(OC(=O)CCN2CCN(c3cc4c(cc3F)c(=O)c(C(=O)O)cn4C3CC3)CC2)C[C@@H](C)CN(C)[C@H](C)[C@@H](O)[C@]1(C)O | 0.125 µg/mL | 0.25 µg/mL (≈ 0.228 µM) | 2 | 2 µg/mL | 4 µg/mL (≈ 3.65 µM) | 2 | 4 µg/mL | 32 µg/mL | 8 | 16 µg/mL | > 128 µg/mL | >8 | 16 µg/mL | 128 µg/mL (≈ 117 µM) | 0.25 µg/mL | 0.25 µg/mL (≈ 0.228 µM) | 1 | 0.076 | 9.7 | 19 | Ratio (Staphylococcus aureus [30]): 8; IC50 (DNA gyrase): 44.1 µM; Activity [31]: 28%; MIC (Escherichia coli [32]): 4 µg/mL; MIC (Escherichia coli [33]): 1 µg/mL; MIC (Escherichia coli [34]): 1 µg/mL; EC [35]: 69.5 µM
3 | CC[C@H]1OC(=O)[C@H](C)[C@@H](OC(=O)Cc2ccccn2)[C@H](C)[C@@H](O[C@@H]2O[C@H](C)C[C@H](N(C)C)[C@H]2O)[C@](C)(OC(=O)CCN2CCN(c3c(F)cc4c(=O)c(C(N)=O)cn(C5CC5)c4c3OC)CC2C)C[C@@H](C)CN(C)[C@H](C)[C@@H](O)[C@]1(C)O (some centres not stated) | 0.5 µg/mL | 1 µg/mL (≈ 0.878 µM) | 2 | 2 µg/mL | 8 µg/mL (≈ 7.03 µM) | 4 | 8 µg/mL | 8 µg/mL | 1 | 128 µg/mL | > 256 µg/mL |  | 8 µg/mL | 8 µg/mL (≈ 7.03 µM) | 0.5 µg/mL | 0.5 µg/mL (≈ 0.439 µM) | 1 | 0.14 | 1.2 | 36 | Ratio (Staphylococcus aureus [30]): 1; MIC (Streptococcus pyogenes [36]): 8 µg/mL; MBC (Streptococcus pyogenes [37]): > 64 µg/mL; Ratio (Streptococcus pyogenes [38]): >8; IC50 (DNA gyrase): 9.6 µM; Activity [31]: 71%; MIC (Escherichia coli [32]): 2 µg/mL; MIC (Escherichia coli [33]): 0.5 µg/mL; MIC (Escherichia coli [34]): 0.5 µg/mL; EC [35]: 18.2 µM
